Results on seven compounds are retold here after PMC11839910 (Nature Communications, 2025).

Converted amounts (≈) assume the structure as drawn. “Also recorded” adds a separate entry of the source.

As a reminder, the solubility is the concentration that dissolves in the medium under given conditions. Lower therefore signals a poorly soluble substance.

The target in series [1] is T1, SOD1^G93A (Homo sapiens, UniProt P00441, G94A). The experiment in a line: Intact protein LC-MS of covalent drug candidates with purified SOD1^G93A. Type of series: binding.
In series [2] the target is human serum albumin (HSA) (Homo sapiens, UniProt P02768). It is filed as in vitro ADME. The conditions noted are these: intact protein LC-MS.
The target in series [3] is T1, SOD1^G93A. Type of series: binding. The conditions noted are these: transgenic ALS^G93A mouse brain homogenate.
In series [4] the test system is SOD1^G93A mouse model. The settings on record: cited from earlier work.
Series [5] concerns the target T1, SOD1^G93A. Put plainly: In vivo target engagement. The essentials: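 Hemizygous B6SJL-Tg(SOD1*G93A)1Gur/J mice (15–30 weeks, either sex) were dosed in PBS or water (<2% final DMSO): 10 mg/kg IV, 12.5 or 30 mg/kg SC, or 20 mg/kg SC with collection at 1 h. Blood and brain underwent chloroform–ethanol extraction, then intact-protein C4 LC-MS for %TE against a 37% METE. Doses were re-estimated as old dose × (METE/%TE). Duplicate.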

For series [6], the system named is albumin. The settings on record: cited from earlier work.
A short description of series [7]: Solubility limit in IV dose formulation. Type of series: physicochemical.

Sequence of human serum albumin (HSA) (P02768 25-609): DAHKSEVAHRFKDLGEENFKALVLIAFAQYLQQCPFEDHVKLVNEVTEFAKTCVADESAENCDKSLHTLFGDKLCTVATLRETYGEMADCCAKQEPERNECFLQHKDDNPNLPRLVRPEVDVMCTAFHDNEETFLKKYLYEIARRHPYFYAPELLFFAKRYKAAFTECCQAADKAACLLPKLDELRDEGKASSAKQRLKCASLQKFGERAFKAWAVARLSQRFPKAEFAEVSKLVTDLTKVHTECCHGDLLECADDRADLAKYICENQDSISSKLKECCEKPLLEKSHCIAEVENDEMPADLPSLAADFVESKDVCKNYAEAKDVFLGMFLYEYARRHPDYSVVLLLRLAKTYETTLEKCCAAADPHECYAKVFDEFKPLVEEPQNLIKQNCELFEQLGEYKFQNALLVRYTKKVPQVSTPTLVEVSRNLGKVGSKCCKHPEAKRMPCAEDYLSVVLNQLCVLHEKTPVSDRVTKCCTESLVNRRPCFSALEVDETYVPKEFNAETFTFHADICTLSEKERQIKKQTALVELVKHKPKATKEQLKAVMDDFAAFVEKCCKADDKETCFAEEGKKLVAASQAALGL
T1 sequence (P00441 2-154 G94A limits assumed): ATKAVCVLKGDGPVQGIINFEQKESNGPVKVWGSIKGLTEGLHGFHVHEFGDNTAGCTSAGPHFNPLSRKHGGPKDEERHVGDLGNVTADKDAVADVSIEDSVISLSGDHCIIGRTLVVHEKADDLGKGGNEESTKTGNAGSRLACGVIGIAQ

On to `N.N.[Cl][Pt][Cl]` [cisplatin], for which the “proposed MoA confirmed by intact drug-protein mass (D1)” value (“proposed MoA confirmed” for short) in series [1] is “shows the predicted molecular mass”.

Consider `C=CC(=O)N1CCC[C@@H](n2nc(-c3ccc(Oc4ccccc4)cc3)c3c(N)ncnc32)C1` [ibrutinib], for which, in series [2], the “covalent binding to HSA” value is “minimal binding; also recorded: limited, but detectable covalent binding”.

For the compound `O=c1c2ccccc2[se]n1-c1ccccc1` [ebselen], in series [2], the “covalent binding to HSA” value is reported as “showed drug-related mass shifts with HSA”. Besides, in series [3], the “in vitro target engagement in target tissue homogenate (predicted mass shift)” value is listed as “show the predicted mass shifts”. Further, in series [4], the survival entry is on record as “improves survival”. Besides, the “proposed MoA confirmed” value in series [1] is “confirms its proposed MoA”. Moreover, the “METE reached in vivo (D5)” value in series [5] (at ~22% of LD50 (20 mg/kg SC, 1 h)) is given as “could not be reached”. The “effect on SOD1 in vivo (modification of SOD1^G93A)” value in series [5] (brain and blood of dosed SOD1^G93A mouse) is “promoting cysteinylation (in brain) and glutathionylation (in blood)”.

For the compound `CCN(CC)C(=S)SSC(=S)N(CC)CC` [disulfiram], the “covalent binding to HSA” value in series [2] is given as “showed drug-related mass shifts with HSA”. Besides, the “plasma protein binding via albumin” value in series [6] is “high plasma protein binding”. In series [7], this compound came in with a solubility of 4000 µg/mL (≈ 13.5 mM). Besides, the “proposed MoA confirmed” value in series [1] was “shows the predicted molecular mass”. Moreover, the “METE reached in vivo (D5)” value in series [5] (at a 20 mg/kg dose imposed by solubility limit) is reported as “could not be reached”.

Turning to `C=CC(=O)N1CCN(c2nc(=O)n(-c3c(C)ccnc3C(C)C)c3nc(-c4c(O)cccc4F)c(F)cc23)[C@@H](C)C1` [sotorasib], in series [2], the “covalent binding to HSA” value is reported as “negligible binding”.

In the case of `[O-][S+]1CCCCS1` (stereo not shown) [S-XL6, 1,2-dithiane-1-oxide], the “covalent binding to HSA” value in series [2] is reported as “negligible binding; also recorded: no detectable HSA binding”. Besides, in series [3], the “in vitro target engagement in target tissue homogenate (predicted mass shift)” value is “show the predicted mass shifts”. Further, the “proposed MoA confirmed” value in series [1] is “confirms the proposed MoA”. Besides, the “in vivo target engagement, detection of drug-protein complex” value in series [5] (brain, 1-hr post-dose via SC) is on record as “successful detection of cross-linked dimer”.

`CN(C)C/C=C/C(=O)Nc1cc2c(Nc3ccc(F)c(Cl)c3)ncnc2cc1O[C@H]1CCOC1` [afatinib]: the “covalent binding to HSA” value in series [2] is listed as “minimal binding; also recorded: limited, but detectable covalent binding”.
